Source: PubChem
This is a sample that favours compounds with a hit; in the whole collection about 2.9% have one here.
CRFBP-R2 block: antagonists of CRF-BP/CRF-R2 complex, primary screen, cell-based, HEK293, calcium dye fluorescence, uHTS | inhibition, % at 11.8 µM | CRF-induced calcium fluorescence | 0.59% of 350,000 active;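 active means inhibition of the ligand-induced calcium signal above about 50% at the single tested concentration, limit read from the data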
DDE Tn6 FP inh: inhibitors of Tn6 peptide binding to fibrin DD(E), primary screen, biochemical, fluorescence polarization, human fibrin, Tn6 probe; Fibrinogen beta chain (Homo sapiens), P02675; Fibrin DD(E) TRITC-Tn6 fluorescence polarization displacement; inhibition, % at 8.3 µM; 0.21% of 370,000 active; AID 720509, 2013;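 active means inhibition above a per-campaign cutoff: mean of compounds within control limits plus 3 SD, cut at about 15% in these data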;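 further: 0% = median of all compound wells on the plate and 100% = blocking peptide control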
Target sequence (P02675 whole entry, looked up): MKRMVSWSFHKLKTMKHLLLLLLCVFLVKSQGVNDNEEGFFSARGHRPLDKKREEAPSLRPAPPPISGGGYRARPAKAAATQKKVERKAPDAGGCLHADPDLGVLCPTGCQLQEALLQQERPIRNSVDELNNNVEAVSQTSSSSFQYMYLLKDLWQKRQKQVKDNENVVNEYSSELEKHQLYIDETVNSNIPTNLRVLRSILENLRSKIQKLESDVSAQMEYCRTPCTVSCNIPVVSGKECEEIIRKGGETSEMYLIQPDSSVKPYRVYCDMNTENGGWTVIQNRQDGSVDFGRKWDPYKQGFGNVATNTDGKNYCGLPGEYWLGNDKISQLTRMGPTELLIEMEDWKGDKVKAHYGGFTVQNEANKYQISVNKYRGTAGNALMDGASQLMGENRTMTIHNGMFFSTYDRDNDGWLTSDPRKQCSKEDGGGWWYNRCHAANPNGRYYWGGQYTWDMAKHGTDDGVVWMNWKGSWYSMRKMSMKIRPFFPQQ
CRFR2-BP ag: agonists of CRF-BP/CRF-R2 complex, primary screen, cell-based, HEK293, calcium dye fluorescence, uHTS. CRF-binding protein / CRF receptor 2 complex (human). calcium dye fluorescence (FLIPR); percent of saturating CRF peptide response. activation, % at 13.2 µM. 0.46% of 350,000 active. AID 588473, 2011;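 active means activation of at least 50%, plus an integration ratio under a set limit after plate pattern correction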;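 further: plate controls were neutral control wells without compound for no effect and CRF at EC100 for full effect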
DDE Tn7 FP inh: inhibitors of Tn7 peptide binding to fibrin DD(E), primary screen, biochemical, fluorescence polarization, human fibrin, Tn7 probe; AID 720508, 2013; Fibrinogen beta chain (Homo sapiens), P02675; FP displacement of FITC-Tn7 peptide from fibrin DD(E); 0% = median of compound wells per plate; 0.13% of 370,000 active; inhibition, % at 8.3 µM;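 active means inhibition above the mean of compounds falling within the control limits plus 3 SD of them, cut at about 14% in these data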;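 further: 0% = plate median of compound wells and 100% = 10 µM Aha-Tn7 peptide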
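system = human fibrin DD(E) protein | quantity = DD(E) 2 µM final | medium = Tris/NaCl/CaCl2 buffer, pH 7.8 | also added = labelled Tn7 tracer, 0.1 µM | compound dosing = single point at 8.3 µM | timing = compound with protein 10 min, then 3 h after probe, room temperature | signal = FP measurement | benchmarks = Aha-Tn7 high control | repeats = one replicate per compound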
proKLK7 act: proKLK7 zymogen activators, primary screen, biochemical, fluorescence intensity | Kallikrein-7 (Homo sapiens), P49862 | purified proKLK7, EDANS-DABCYL substrate fluorescence; 100% is mature enzyme control, 0% vehicle | activation, % at 7 µM | 0.9% of 370,000 active;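 active means activation above the mean of all tested compounds plus 3 SD, computed per campaign excluding outliers beyond control limits, cut at about 13% in these data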
NRP1-CendR mod: modulators of CendR peptide binding to NRP-1, primary screen, biochemical, fluorescence polarization, uHTS | Neuropilin-1 (Homo sapiens), O14786 | FAM-RPARPAR peptide binding to NRP-1 | inhibition, % at 25 µM | 0.85% of 360,000 active | AID 602438, 2012;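 active means inhibition or corrected inhibition above about 18%, plus a signal ratio from 0.5 to 1.5, limit read from the data, passing the limit was not always enough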
proKLK7 act conf: proKLK7 zymogen activators, confirmation, biochemical, fluorescence intensity, triplicate. purified proKLK7, EDANS-DABCYL substrate fluorescence; scaled: vehicle 0, mature enzyme 100. activation, % at 7 µM. shares compounds with proKLK7 act. 68% of 3,200 active;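 active means activation, as change over the incubation, above the mean of all tested compounds plus 3 SD, cut at about 13% in these data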
EDANS interfere: EDANS-DABCYL substrate optical interference, artefact control for kallikrein-7 zymogen activator project, biochemical, fluorescence intensity, high throughput; shares compounds with proKLK7 act; no enzyme, 4 h; solvent 0%, active enzyme control 100%; activation, % at 7 µM; 80% of 3,200 active; AID 686952, 2013;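 active means activation above the all-compound mean plus 3 SD, ignoring values outside control-based bounds, cut at about 4.8% in these data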;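 further: value is the 4 h activation minus the activation read at time zero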
EDANS interf: counter-screen for kallikrein-7 activators: EDANS-DABCYL interference, dose response; 20% of 250 active; EDANS-DABCYL peptide fluorescence interference, no enzyme; EC50, µM; shares compounds with proKLK7 act; AID 720493;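 active means compounds that raise the fluorescence signal in this interference counterscreen, with EC50 at or below 10 µM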;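 further: intact quenched peptide substrate alone read at 355 nm excitation and 520 nm emission; signal is fluorescence gain from T0 to T4 after four hours at room temperature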
* hit, by the source's call; i = inactive; / = no result given.

SMILES	CRFBP-R2 block	DDE Tn6 FP inh	CRFR2-BP ag	DDE Tn7 FP inh	proKLK7 act	NRP1-CendR mod	proKLK7 act conf	EDANS interfere	others
CCC(C)[C@H](NC(=O)Nc1ccc(S(N)(=O)=O)cc1)C(=O)O (stereo partly drawn)	-15.0	4.1	-1.3	-2.7	-0.3	0.2	/	/
CC(=O)Nc1ccc(C(/C=C/c2ccccc2)Cc2ccccc2)cc1 (stereo not drawn)	/	-1.0	/	3.6	-0.4	/	/	/
CN(Cc1ccccc1)C(=O)c1cccc(NC(=O)Cc2cccc(NC(=O)C3CCN(C(=O)CCc4ccccc4)CC3)c2)c1	/	5.7	/	8.0	0.7	/	/	/
Nc1[nH]c(C(=O)c2ccccc2)c(-c2ccccc2Br)c1C(=O)c1cccs1	/	-6.2	/	-3.1	0.1	/	/	/
NC(=S)N=Nc1c(O)[nH]c2ccc(F)cc12	-0.7	4.0	-5.5	0.8	0.5	12.9	/	/
Cc1nn2c(c1-c1ccccc1)NC1=C(C(=O)CCC1)C2c1ccccc1 (stereo not drawn)	-7.9	0.3	1.8	-0.8	30.1*	3.9	62.6*	74.2*
Cc1ccccc1NC(=S)NCc1cccn1C	-19.2	5.7	1.3	-3.9	0.6	13.1	/	/
CC1(C)S[C@@H]2[C@H](NC(=O)[C@H](N)c3ccccc3)C(=O)N2[C@H]1C(=O)OC1OC(=O)c2ccccc21 (stereo partly drawn)	-32.6	0.2	0.4	-1.5	15.7*	2.3	5.9	4.6*
CC(C)(C)NC(=O)C[C@H]1C[C@H](C(=O)N2CCCCC2)[C@@]2(C)c3[nH]c4cc(-c5ccco5)ccc4c3CCN2C1=O	9.4	-4.0	0.0	-9.7	77.4*	-14.1	73.9*	79.2*
CN1CCN(c2c(F)cc3c(=O)c(C(=O)O)cn4c3c2OCN4C)CC1	3.0	-3.1	-1.9	0.5	60.1*	8.7	20.5*	30.4*
COc1ccccc1NC1=Nc2cccc3cccc1c23	8.0	1.1	-0.7	3.0	0.3	-35.0	/	/
O=c1cccc2n1Cc1cc3ccccc3nc1-2	-0.3	1.8	-2.7	-2.1	47.2*	0.8	60.0*	69.0*
COC(=O)[C@]12CCCCC=C1N(Cc1ccc(OC)cc1)C(=O)[C@@H]2CC(=O)NCC12CC3CC(CC(C3)C1)C2	/	-5.2	/	-8.8	0.3	/	/	/
CCC(NC(=O)Cn1c(-c2ccccc2)cc(C(C)=O)c1C)c1ccccc1 (stereo not drawn)	/	4.2	/	8.3	0.5	/	/	/
COc1ccc(-c2ccnc3c(C#N)cnn23)cc1	8.1	-3.7	-7.8	-2.4	59.8*	13.5	68.8*	84.9*
N=C1/C(=C\c2coc3ccccc3c2=O)C(=O)N=C2SC(c3ccncc3)=NN12	-117.5	-21.6	158.6*	-6.6	42.9*	133.3	46.9*	38.5*	EDANS interf=i
COc1ccc(NCc2nn(CC(=O)c3ccc(Br)cc3)c3[n+]2CCCCC3)cc1	-0.9	-1.1	-0.3	-7.5	-0.3	-11.3	/	/
CCOC(=O)C1=CN(C)C=C(C(=O)OCC)C1c1ccsc1	8.0	-3.8	0.3	1.2	28.8*	-12.0	-33.6	-28.0
CCC(Oc1ccccc1)C(=O)NC1C(=O)N2C1SC(C)(C)C2C(=O)O (stereo not drawn)	-3.0	1.5	0.6	-4.2	0.5	-18.6	/	/
Cn1c(C(=O)NC2CCCCC2)cc2c(=O)n(C)c3ccccc3c21	-41.8	-3.0	-0.3	-4.2	-0.1	-11.2	/	/
